High-throughput results as filed in PubChem BioAssay.
Sampled rows, rich in hits. Any-hit rate of the full collection: about 2.5%.
MC4R antagonist – blocks human MC4R cAMP signaling; P32245; MC4R-expressing cells, MTII-stimulated cAMP, LANCE TR-FRET; inhibition, % at 6.5 µM; 360,000 compounds, 0.48% hits; AID 540295;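 active means inhibition above its plate's cutoff, the mean of tested wells on that plate plus 3 SD, cut at about 29% in these data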;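 further: 0% = Melanotan II alone and 100% = Melanotan II plus saturating MCL0020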
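Material: human MC4R-expressing U2OS cells. Probe or stimulus: Melanotan II challenge. Dosing: 6.5 µM single dose. Times: 30-min compound, 1-h challenge, 1-h detection, room temperature. Technique: TR-FRET with Eu-cAMP and labeled anti-cAMP, 671 nm. Replication: singlicate.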
Exocytosis inh – lytic granule exocytosis inhibition; AID 651702; inhibition, % at 10 µM; 360,000 compounds, 0.66% hits; TALL-104 LAMP-1 surface exposure, flow cytometry; cells stimulated with thapsigargin and PMA;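 active means inhibition above about 55%, limit read from the data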
NTR1 agonist – agonists of human neurotensin receptor NTR1; NTR1-U2OS beta-arrestin-GFP spot imaging, agonist mode; AID 493036; 330,000 compounds, 0.17% hits; P30989; activation, % at 20 µM;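 active means activation at or above 40% of the spot to cytoplasm intensity ratio, with at least 20 cells analyzed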;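 further: 0% = DMSO without peptide and 100% = 100 nM NTR1 peptide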
Target sequence (P30989 whole entry, looked up): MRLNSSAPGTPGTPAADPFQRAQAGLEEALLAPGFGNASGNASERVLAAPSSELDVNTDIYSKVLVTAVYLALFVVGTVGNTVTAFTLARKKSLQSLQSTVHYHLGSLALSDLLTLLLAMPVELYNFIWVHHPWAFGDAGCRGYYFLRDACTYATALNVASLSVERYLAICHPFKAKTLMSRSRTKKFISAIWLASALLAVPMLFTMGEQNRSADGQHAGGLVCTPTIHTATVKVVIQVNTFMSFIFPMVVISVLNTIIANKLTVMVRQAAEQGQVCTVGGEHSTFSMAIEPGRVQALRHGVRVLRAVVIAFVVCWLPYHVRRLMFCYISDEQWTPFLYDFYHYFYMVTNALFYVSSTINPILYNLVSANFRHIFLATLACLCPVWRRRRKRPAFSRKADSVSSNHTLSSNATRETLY
MC4R ag barr – activates human MC4R beta-arrestin recruitment. P32245. U2OS MC4R beta-arrestin complementation, luminescence; percent of melanotan II response, DMSO zero. activation, % at 8.9 µM. 360,000 compounds, 0.98% hits. AID 540308;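 active means activation above a per-plate cutoff, the mean activation of sample wells on that plate plus 3 SD, cut at about 8% in these data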
Bfl-1 A1 inh – inhibitors of the anti-apoptotic protein A1, read as caspase activation | caspase activation, % (no concentration beside the values) | MEF A1-2A-BIM cells, Caspase-Glo 3/7 luminescence, 3 h; percent of clofoctol response, vehicle zero | 330,000 compounds, 0.066% hits;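 active means over half of replicate activation scores above 10%, or exactly half above 10 with the replicate mean above 10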
sPLA2-III inh – Blocks human group III sPLA2 activity; inhibition, % at 12.2 µM; AID 743126; QFRET BODIPY PC-A2 liposome hydrolysis, fluorescence; 370,000 compounds, 0.56% hits;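 active means inhibition above mean plus 3 SD of compounds lying within the high and low control bounds, cut at about 19% in these data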;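 further: 0% = median of test compound wells and 100% = no enzyme DMSO wells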
sPLA2 confirm – human GIII-sPLA2 inhibition, confirmation. recombinant hGIII-sPLA2, BODIPY PC-A2 QFRET fluorescence. inhibition, % at 12.2 µM. shares compounds with sPLA2-III inh. 2,000 compounds, 34% hits;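 active means mean inhibition across triplicates above the hit cutoff set in the earlier primary screen, cut at about 19% in these data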;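 further: 0% = enzyme with DMSO and 100% = DMSO wells lacking enzyme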
BODIPY interf – counter-screen for HGIII-sPLA2 inhibitors: 535nm fluorescence interference. shares compounds with sPLA2-III inh. inhibition, % at 12.2 µM. 2,000 compounds, 8.5% hits. BODIPY FL product fluorescence interference, QFRET. AID 743282;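 active means average inhibition above the solvent-only control mean plus 3 SD, cut at about 6% in these data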;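 further: 0% = DMSO with substrate plus product and 100% = DMSO with substrate alone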
BODIPY interf DR – 535nm optical interference dose response, HGIII-sPLA2 counter-screen. shares compounds with sPLA2-III inh. BODIPY FL product fluorescence interference, cell-free. IC50, µM. 240 tested, under 10 active. AID 743455;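 active means IC50 at or below 10 µM; inactive means IC50 above 10 µM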
* = called active by the depositor.

What do the screens show for `CCOC(=O)[C@@]12CCCC3=C1N(CCC3)C(=O)[C@H]2CC(=O)NCc1ccccc1`?
sPLA2-III inh: 2

Results for Cc1nn(C)c(-c2n[nH]c(=S)n2Cc2ccco2)c1Cl ?
MC4R antagonist: 4; Exocytosis inh: 1; NTR1 agonist: 1; MC4R ag barr: -3; Bfl-1 A1 inh: 0; sPLA2-III inh: 20*; sPLA2 confirm: 22*; BODIPY interf: -1

Results for CC(=O)C1=C(C)NC(SCC(N)=O)=C(C#N)C1c1sccc1C (stereo unspecified) ?
MC4R antagonist: 19; Exocytosis inh: 5; NTR1 agonist: 0; MC4R ag barr: 2; Bfl-1 A1 inh: 1; sPLA2-III inh: 23*; sPLA2 confirm: 7; BODIPY interf: -5

How did C=CCNC(=O)/C(=C/c1cn(-c2ccccc2)nc1-c1cccc([N+](=O)[O-])c1)NC(=O)c1ccccc1 do in these assays?
MC4R antagonist: 4; Exocytosis inh: -1; NTR1 agonist: 3; MC4R ag barr: 0; Bfl-1 A1 inh: 0; sPLA2-III inh: 21*; sPLA2 confirm: -12; BODIPY interf: -24

What do the screens show for `O=C(CCl)NC1(C(F)(F)F)C(=O)Nc2c1c(=O)[nH]c(=O)n2-c1ccccc1` (stereo unspecified)?
MC4R antagonist: 8; Exocytosis inh: -1; NTR1 agonist: 0; MC4R ag barr: -1; Bfl-1 A1 inh: 0; sPLA2-III inh: 6

What do the screens show for `Cc1cccc(Oc2cc(N)cc([N+](=O)[O-])c2)c1`?
MC4R antagonist: 3; Exocytosis inh: -2; NTR1 agonist: 2; MC4R ag barr: -1; Bfl-1 A1 inh: 0; sPLA2-III inh: 20*; sPLA2 confirm: 16; BODIPY interf: -2

How did Cc1ccc(Cn2ccsc2=NC(=O)COC(=O)c2ccc(NC(=O)CC#N)cc2)cc1 do in these assays?
MC4R antagonist: 5; Exocytosis inh: 13; NTR1 agonist: 1; MC4R ag barr: -2; Bfl-1 A1 inh: -1; sPLA2-III inh: -61

Results for Cc1cc(CSc2ccccc2)ccc1NC(=O)c1ccc(C)c([N+](=O)[O-])c1 ?
MC4R antagonist: -10; Exocytosis inh: 0; NTR1 agonist: 6; MC4R ag barr: 6; Bfl-1 A1 inh: 1; sPLA2-III inh: 1

What do the screens show for `CC(C)(C)c1cc(-c2n[nH]c(=S)n2-c2ccc(Cl)cc2)n[nH]1`?
MC4R antagonist: 7; Exocytosis inh: 12; NTR1 agonist: -1; MC4R ag barr: 1; Bfl-1 A1 inh: -1; sPLA2-III inh: 21*; sPLA2 confirm: 27*; BODIPY interf: 4

Results for Cc1cc(C)c(-c2c(O)c3c(n(C)c2=O)CC(C)(C)CC3=O)c(C)c1 ?
MC4R antagonist: -3; Exocytosis inh: 40; NTR1 agonist: 0; MC4R ag barr: -1; Bfl-1 A1 inh: 0; sPLA2-III inh: 21*; sPLA2 confirm: -4; BODIPY interf: -2

Results for CC1=C(C(=O)N(C)C)CC(CC(=O)NC2CCCCC2)C(=O)N1CCCN1CCCC1=O (stereo unspecified) ?
MC4R antagonist: -4; Exocytosis inh: 5; MC4R ag barr: 0; sPLA2-III inh: 21*; sPLA2 confirm: 0; BODIPY interf: -8

What do the screens show for `CC(C)(C)c1ccc(C#C[C@@H]2C=C[C@@H](O)[C@@H](CO)O2)cc1`?
sPLA2-III inh: 20*; sPLA2 confirm: -2; BODIPY interf: -12

How did Cc1ccc(-n2c(SCC(=O)NNC(=S)Nc3ccccc3)nc3ccccc3c2=O)cc1 do in these assays?
MC4R antagonist: 16; Exocytosis inh: 1; NTR1 agonist: 0; MC4R ag barr: -4; Bfl-1 A1 inh: 0; sPLA2-III inh: 30*; sPLA2 confirm: 26*; BODIPY interf: 2

How did CCc1ccc(S(=O)(=O)NCc2csc(C)n2)s1 do in these assays?
MC4R antagonist: 0; Exocytosis inh: -5; NTR1 agonist: 0; MC4R ag barr: 0; Bfl-1 A1 inh: 0; sPLA2-III inh: 22*; sPLA2 confirm: -2; BODIPY interf: -5

How did COc1ccc(/C=N/NC(=O)CCCOc2ccc(Cl)cc2Cl)cc1[N+](=O)[O-] do in these assays?
MC4R antagonist: 0; Exocytosis inh: -2; NTR1 agonist: 11; MC4R ag barr: -1; Bfl-1 A1 inh: -1; sPLA2-III inh: 8

What do the screens show for `O=S(=O)(NC1CC1)c1ccc(S(=O)(=O)N2CCN3CCCC3C2)cc1` (stereo unspecified)?
MC4R antagonist: -1; Exocytosis inh: 0; NTR1 agonist: 1; MC4R ag barr: 0; Bfl-1 A1 inh: 1; sPLA2-III inh: 3

How did COC(=O)c1ccc(-c2csc(NC(=O)c3c(C)noc3C)n2)cc1 do in these assays?
MC4R antagonist: 13; Exocytosis inh: 2; NTR1 agonist: 13; MC4R ag barr: -2; sPLA2-III inh: 2

What do the screens show for `CCCCNC(=S)NNC(=O)c1csc(C)c1C`?
MC4R antagonist: 6; Exocytosis inh: 7; NTR1 agonist: 1; MC4R ag barr: -1; Bfl-1 A1 inh: 1; sPLA2-III inh: 27*; sPLA2 confirm: 29*; BODIPY interf: -2; BODIPY interf DR: >122

How did Cn1c(=O)c2cc(S(=O)(=O)N3CCN(CCO)CC3)ccc2n(C)c1=O do in these assays?
sPLA2-III inh: -2

Results for C[C@H](CO)N1C[C@H](C)[C@@H](CN(C)C(=O)C2CC2)OCc2cn(nn2)CCCC1=O ?
sPLA2-III inh: 7

What do the screens show for `N=C(N)SCc1ccccn1`?
MC4R antagonist: -2; Exocytosis inh: 2; NTR1 agonist: 0; MC4R ag barr: -2; Bfl-1 A1 inh: 0; sPLA2-III inh: -7

What do the screens show for `Cc1cc(=O)[nH]c(SCC(=O)Nc2nc3ccccc3s2)n1`?
MC4R antagonist: 5; Exocytosis inh: -1; NTR1 agonist: 0; MC4R ag barr: -2; Bfl-1 A1 inh: 0; sPLA2-III inh: 2

What do the screens show for `Cc1ccc(CN2CCN(/N=C/c3ccc(N(C)C)cc3)CC2)cc1`?
MC4R antagonist: 4; Exocytosis inh: 3; NTR1 agonist: 2; MC4R ag barr: 0; Bfl-1 A1 inh: 0; sPLA2-III inh: 21*; sPLA2 confirm: 12; BODIPY interf: -4
